{"source": "the RNAGym collection of RNA variant scans (doi:10.1126/science.aae0568)", "parents": {"B1": {"name": "tRNA (parent)", "chain": "GUUCCGUUGGCGUAAUGGUAACGCGUCUCCCUCCUAAGGAGAAGACUGCGGGUUCGAGUCCCGUACGGAACG"}}, "note": "Fewer inactive variants are shown than the library holds."}
{"variants_of": "B1", "assay": "yeast fitness relative to wild type (ratio to wild type); higher = fitter; tRNA-Arg(CCU), competitive growth, 37 C, YPD", "method_in_brief": "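Gene amplicons from the start population and from each of six end populations were read by 100-nucleotide paired-end sequencing. Those end populations came from pooled Saccharomyces cerevisiae strains carrying tRNA-Arg(CCU) gene variants at the native locus, competed in YPD at 37°C for 24 hours. Fitness relative to wild type was worked out from changes in genotype frequencies. Genotypes needed ≥ 100 starting reads, and estimates < 0.5 were set to 0.5.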"}
{"variant": "A37U G48C U59C", "yeast fitness": 0.533}
{"variant": "A37U G51A C55U", "yeast fitness": "≤ 0.5"}
{"variant": "G38C A40U G67A", "yeast fitness": "≤ 0.5"}
{"variant": "A37U C46U", "yeast fitness": 0.821}
{"variant": "G38C A40C U53C", "yeast fitness": 0.639}
{"variant": "A37U G44A U54A C62G C66G A69G", "yeast fitness": "≤ 0.5"}
{"variant": "G38C A42C C49A", "yeast fitness": "≤ 0.5"}
{"variant": "G38A C46U A69U", "yeast fitness": 0.686}
{"variant": "G38C A43G C49G G51A C60U", "yeast fitness": "≤ 0.5"}
{"variant": "G38A U47C C66U", "yeast fitness": 0.555}
{"variant": "G38A A43G A57C", "yeast fitness": "≤ 0.5"}
{"variant": "A37U C62U", "yeast fitness": 0.859}
{"variant": "G38A C66A", "yeast fitness": 0.72}
{"variant": "G38A C66U", "yeast fitness": 0.909}
{"variant": "A37U G56A A65C", "yeast fitness": 0.5}
{"variant": "A37U G48C G68U", "yeast fitness": 0.57}
{"variant": "G38C A40U G51A C60U G68A", "yeast fitness": "≤ 0.5"}
{"variant": "G38A A42C A45U G52A", "yeast fitness": "≤ 0.5"}
{"variant": "G38A A40U G58C", "yeast fitness": 0.853}
{"variant": "A37U U47C U53G A69U", "yeast fitness": "≤ 0.5"}
{"variant": "G38A C62U", "yeast fitness": 0.961}
{"variant": "G38A U53C", "yeast fitness": 0.799}
{"variant": "G38A U53A", "yeast fitness": 0.587}
{"variant": "A37U G50C C66U", "yeast fitness": 0.593}
{"variant": "G38A G44C", "yeast fitness": 0.712}
{"variant": "G38C A42G C62U", "yeast fitness": "≤ 0.5"}
{"variant": "A37U A43C U47C C60G", "yeast fitness": "≤ 0.5"}
{"variant": "A37U A43C U53A U54C", "yeast fitness": "≤ 0.5"}
{"variant": "A37U C61U A70G", "yeast fitness": 0.572}
{"variant": "A37U C55A", "yeast fitness": "≤ 0.5"}
{"variant": "A37U C55G", "yeast fitness": 0.609}
{"variant": "A37U C55U", "yeast fitness": 0.594}
{"variant": "A37U U53G", "yeast fitness": 0.538}
{"variant": "A37U A43U G48C", "yeast fitness": 0.514}
{"variant": "A37U G52C", "yeast fitness": "≤ 0.5"}
{"variant": "A37U G51A C66G", "yeast fitness": "≤ 0.5"}
{"variant": "G38A A43G A69C", "yeast fitness": "≤ 0.5"}
{"variant": "A37U C55A C60U", "yeast fitness": "≤ 0.5"}
{"variant": "G38A G39A", "yeast fitness": 0.637}
{"variant": "A37U U47C G51C G63C", "yeast fitness": 0.507}
{"variant": "G38A U47C C62U", "yeast fitness": 0.539}
{"variant": "G38A A40U G50C C60G A65U", "yeast fitness": "≤ 0.5"}
{"variant": "A37U C60G", "yeast fitness": 0.516}
{"variant": "A37U C60U", "yeast fitness": 0.519}
{"variant": "G38A G50A", "yeast fitness": 0.859}
{"variant": "G38A G50C", "yeast fitness": 0.746}
{"variant": "G38A A57G", "yeast fitness": 0.854}
{"variant": "G38A A70G", "yeast fitness": 0.998}
{"variant": "G38A A70C", "yeast fitness": 0.942}
{"variant": "G38A A70U", "yeast fitness": 0.953}
{"variant": "G38C A40U G48A C66U", "yeast fitness": 0.556}
{"variant": "A37U C66G", "yeast fitness": "≤ 0.5"}
{"variant": "G38A A45C A69U", "yeast fitness": 0.684}
{"variant": "A37U U64C", "yeast fitness": 0.77}
{"variant": "G38A A45G G52A C61G", "yeast fitness": 0.679}
{"variant": "G38A G39A A42G C46G", "yeast fitness": 0.537}
{"variant": "A37U C61A", "yeast fitness": "≤ 0.5"}
{"variant": "A37U G56C A57U", "yeast fitness": "≤ 0.5"}
{"variant": "A37U A45U U47C", "yeast fitness": "≤ 0.5"}
{"variant": "A37U A43G G63A G67C A70G", "yeast fitness": 0.802}
{"variant": "A37U G52A A57C C60A", "yeast fitness": "≤ 0.5"}
{"variant": "A37U U47C U53G C62U", "yeast fitness": "≤ 0.5"}
{"variant": "A37U U53G A65U", "yeast fitness": "≤ 0.5"}
{"variant": "G38A G67C", "yeast fitness": 0.776}
{"variant": "G38A G67U", "yeast fitness": 0.803}
{"variant": "G38A A40C G56A C60U C61G G67U", "yeast fitness": "≤ 0.5"}
{"variant": "G38A C61G G68C", "yeast fitness": "≤ 0.5"}
{"variant": "G38A C62A C66G", "yeast fitness": 0.804}
{"variant": "G38A C60G", "yeast fitness": 0.623}
{"variant": "G38A C60A", "yeast fitness": 0.646}
{"variant": "A37U G51C A57C", "yeast fitness": 0.552}
{"variant": "G38C A42G U64G", "yeast fitness": 0.781}
{"variant": "A37U A65U", "yeast fitness": 0.665}
{"variant": "A37U U54G", "yeast fitness": "≤ 0.5"}
{"variant": "A37U A57C G58A A69U A70C", "yeast fitness": 0.542}
{"variant": "G38A C61U", "yeast fitness": 0.931}
{"variant": "G38A A40G C66A", "yeast fitness": 0.597}
{"variant": "A37U G44A A69C", "yeast fitness": "≤ 0.5"}
{"variant": "A37U U47G A57C", "yeast fitness": "≤ 0.5"}
{"variant": "A37U U53A G58C", "yeast fitness": "≤ 0.5"}
{"variant": "A37U U54C U64A A69U", "yeast fitness": "≤ 0.5"}
{"variant": "G38A G63A", "yeast fitness": 0.897}
{"variant": "A37U G67C", "yeast fitness": 0.619}
